Reference: ChEMBL document CHEMBL4699573, “Design, Synthesis, and Pharmacological Evaluation of Analogues Derived from the PLEV Tetrapeptide as Protein-Protein Interaction Modulators of Voltage-Gated Sodium Channel 1.6” (J Med Chem, 2020)
The source made the active and inactive calls. No cut-off for these calls is given here. Residues, ends and D or L forms follow the SMILES beside them. *: point of attachment. Adamantane1carbonyl = O=C(C12CC3CC(CC(C3)C1)C2)*; Pyrrolidide = C1CCN(*)C1; Cbz = O=C(OCc1ccccc1)*; OcHex = C1CCC(O*)CC1; OtBu = CC(C)(C)O*; OAll = C=CCO*; OPr = CCCO*

Key:
[1] = biological target: T1, Sodium channel protein type 8 subunit alpha (Homo sapiens, UniProt Q9UQD0); experiment: Binding affinity to human recombinant Nav1.6 C-terminal domain expressed in Escherichia coli BL21 assessed as dissociation rate constant by SPR analysis; details: filed as modulator
Outline: (§1)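 Biacore T100 runs with FGF14 (17,896 RU) or Nav1.6 C-tail (6,800 RU) amine-coupled on CM5 at pH 5.5. Compounds at 0.195–200 μM in PBS, 0.005% Tween-20, 2% DMSO; 50 μL/min at 25 °C. 120 s association, 150 s dissociation, DMSO calibration, blank subtraction. Rates from a Langmuir 1:1 fit; KD averages the kinetic and steady-state values. At least duplicate experiments.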
Target sequence in this assay (Q9UQD0 whole entry, looked up, the tested form may be a part): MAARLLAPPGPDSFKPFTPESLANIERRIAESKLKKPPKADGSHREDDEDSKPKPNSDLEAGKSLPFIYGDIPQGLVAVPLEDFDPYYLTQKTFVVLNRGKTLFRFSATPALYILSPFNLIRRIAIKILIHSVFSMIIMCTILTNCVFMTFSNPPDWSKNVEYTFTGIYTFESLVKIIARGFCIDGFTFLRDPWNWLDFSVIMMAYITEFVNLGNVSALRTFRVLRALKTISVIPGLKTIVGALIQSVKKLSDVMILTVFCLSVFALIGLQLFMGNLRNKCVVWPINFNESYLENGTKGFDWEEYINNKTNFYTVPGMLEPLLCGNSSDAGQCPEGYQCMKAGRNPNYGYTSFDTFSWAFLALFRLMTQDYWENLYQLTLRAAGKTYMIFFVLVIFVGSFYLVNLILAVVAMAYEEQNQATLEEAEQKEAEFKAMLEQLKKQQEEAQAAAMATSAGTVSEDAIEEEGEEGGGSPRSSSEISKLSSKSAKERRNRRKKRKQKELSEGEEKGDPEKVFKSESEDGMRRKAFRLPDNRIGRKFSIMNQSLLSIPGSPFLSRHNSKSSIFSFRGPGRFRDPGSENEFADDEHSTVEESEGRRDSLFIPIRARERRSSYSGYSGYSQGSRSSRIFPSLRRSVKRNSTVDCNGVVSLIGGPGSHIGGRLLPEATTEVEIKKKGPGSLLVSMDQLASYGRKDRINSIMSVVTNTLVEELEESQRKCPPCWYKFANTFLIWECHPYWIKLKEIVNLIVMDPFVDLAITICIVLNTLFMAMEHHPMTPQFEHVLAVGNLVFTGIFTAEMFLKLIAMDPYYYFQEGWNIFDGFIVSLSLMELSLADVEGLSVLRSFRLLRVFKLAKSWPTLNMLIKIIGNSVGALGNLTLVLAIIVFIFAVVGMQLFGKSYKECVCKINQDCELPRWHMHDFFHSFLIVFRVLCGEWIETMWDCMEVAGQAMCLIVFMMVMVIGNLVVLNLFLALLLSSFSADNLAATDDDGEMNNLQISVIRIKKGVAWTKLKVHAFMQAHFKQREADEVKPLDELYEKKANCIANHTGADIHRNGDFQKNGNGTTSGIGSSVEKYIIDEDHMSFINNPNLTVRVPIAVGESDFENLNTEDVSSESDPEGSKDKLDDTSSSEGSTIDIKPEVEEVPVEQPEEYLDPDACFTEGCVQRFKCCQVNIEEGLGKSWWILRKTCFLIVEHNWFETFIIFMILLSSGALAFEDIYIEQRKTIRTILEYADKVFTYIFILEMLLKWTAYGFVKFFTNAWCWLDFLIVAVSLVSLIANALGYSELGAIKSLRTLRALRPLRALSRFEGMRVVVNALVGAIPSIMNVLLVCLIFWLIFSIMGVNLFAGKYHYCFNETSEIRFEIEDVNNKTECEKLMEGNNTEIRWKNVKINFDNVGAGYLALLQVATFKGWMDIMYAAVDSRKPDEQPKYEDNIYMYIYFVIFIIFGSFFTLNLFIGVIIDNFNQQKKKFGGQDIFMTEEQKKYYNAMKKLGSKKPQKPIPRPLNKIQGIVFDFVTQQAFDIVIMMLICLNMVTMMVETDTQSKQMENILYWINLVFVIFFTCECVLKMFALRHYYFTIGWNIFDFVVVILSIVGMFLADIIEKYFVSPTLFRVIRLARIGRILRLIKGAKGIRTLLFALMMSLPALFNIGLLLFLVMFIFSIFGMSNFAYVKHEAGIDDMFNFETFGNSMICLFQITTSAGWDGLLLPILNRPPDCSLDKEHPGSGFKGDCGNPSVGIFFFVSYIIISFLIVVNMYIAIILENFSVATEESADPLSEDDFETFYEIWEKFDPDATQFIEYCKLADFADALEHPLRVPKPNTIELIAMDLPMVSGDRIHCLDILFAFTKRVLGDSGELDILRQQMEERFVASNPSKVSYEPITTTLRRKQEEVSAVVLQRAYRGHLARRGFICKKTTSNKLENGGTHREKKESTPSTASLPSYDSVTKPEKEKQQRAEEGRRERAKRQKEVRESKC

[2] = biological target: T2, Fibroblast growth factor 14 (Homo sapiens) (UniProt Q92915); experiment: Binding affinity to human recombinant FGF14 expressed in Escherichia coli BL21 assessed as assessed as induction of protein denaturation by measuring change in melting temperature at 50 uM by fluorescent dye based thermal shift assay; details: filed as modulator
T2 sequence (whole entry): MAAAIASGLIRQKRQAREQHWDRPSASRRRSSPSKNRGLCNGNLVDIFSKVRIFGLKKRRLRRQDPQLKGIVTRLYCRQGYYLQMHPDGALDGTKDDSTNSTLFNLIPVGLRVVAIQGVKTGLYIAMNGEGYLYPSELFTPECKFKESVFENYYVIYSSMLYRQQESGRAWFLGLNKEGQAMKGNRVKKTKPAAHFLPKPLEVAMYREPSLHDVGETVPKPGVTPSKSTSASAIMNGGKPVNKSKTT

[3] = biological target: T2, Fibroblast growth factor 14 (Homo sapiens); experiment: Binding affinity to human recombinant FGF14 expressed in Escherichia coli BL21 assessed as dissociation rate constant by SPR analysis; details: filed as modulator; outline: as §1
[4] = biological target: T1, Sodium channel protein type 8 subunit alpha; experiment: Binding affinity to human recombinant Nav1.6 C-terminal domain expressed in Escherichia coli BL21 assessed as assessed as induction of protein denaturation by measuring change in melting temperature at 10 uM by fluorescent dye based thermal shift assay; details: filed as modulator, dose 50.0 µM
Target sequence in this assay (Q9UQD0 whole entry, looked up, the tested form may be a part): as the sequence (Q9UQD0 whole entry, looked up, the tested form may be a part) above

HEK293 [5] = experiment: Cytotoxicity against HEK293 cells assessed as reduction in cell viability measured after 18 hrs by celltiter-blue assay; details: human, hek293, 18 h
[6] = biological target: T1, Sodium channel protein type 8 subunit alpha; experiment: Binding affinity to human recombinant Nav1.6 C-terminal domain expressed in Escherichia coli BL21 assessed as dissociation constant by SPR analysis; outline: as §1
Target sequence in this assay (Q9UQD0 whole entry, the tested form may be a part): as the sequence (Q9UQD0 whole entry, looked up, the tested form may be a part) above

HEK293 [7] = experiment: (§2) Modulation of recombinant human FGF141b (1 to 252 residues)-recombinant human Nav1.6 C-terminal tail (1763 to 1976 residues) protein-protein interaction expressed in HEK293 cells measured at 2 mins interval for 20 mins by split-luciferase complementation assay relative to control; assay type: cell-based; details: filed as modulator, time min 2-20
Outline: (§3)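 Double-stable HEK293 line expressing CLuc-FGF14 and CD4-Nav1.6-C-tail-NLuc, kept on G418 and puromycin. Cells seeded for 24 h, then given compound for 1 h in serum-free, phenol red-free DMEM/F12 with a final 0.5% DMSO: 50 μM for screening, 0.25–100 μM over eight concentrations for dose-response; n = 4. D-luciferin added and read every 2 min for 20 min at 37 °C. Peak luminescence expressed as percent of per-plate DMSO mean (n = 32). IC50 from four-parameter nonlinear fit. At least 3 experiments.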

HEK293 [8] = experiment: Inhibition of full-length Photinus pyralis luciferase transfected in HEK293 cells at 25 uM incubated for 1 hrs by split-luciferase complementation assay; assay type: cell-based
Outline: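 HEK293 cells transfected with full-length Photinus pyralis luciferase, then treated 1 h with 25 μM compound (n = 4) or 0.5% DMSO (n = 32). Luminescence read after D-luciferin addition, as in the LCA, normalized to per-plate DMSO controls. One-way ANOVA with Dunnett's test.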

[9] = Modulation of recombinant human FGF141b (1 to 252 residues)-recombinant human Nav1.6 C-terminal tail (1763 to 1976 residues) protein-protein interaction expressed in HEK293 cells measured at 2 mins interval for 20 mins by split-luciferase complementation assay; assay type: cell-based; outline: as §3
HEK293 [10] = experiment: as §2, with “cells assessed as relative luminescence value at 50 uM” for “cells”; assay type: cell-based; details: filed as modulator, time min 2-20; outline: as §3
[11] = biological target: T1, Sodium channel protein type 8 subunit alpha; experiment: Binding affinity to human recombinant Nav1.6 C-terminal domain expressed in Escherichia coli BL21 assessed as association rate constant by SPR analysis; details: filed as modulator; outline: as §1
Target sequence in this assay (Q9UQD0 whole entry, looked up, the tested form may be a part): as the sequence (Q9UQD0 whole entry, looked up, the tested form may be a part) above

[12] = biological target: T3, Fibroblast growth factor 14 (Homo sapiens, UniProt Q92915); experiment: Binding affinity to human recombinant FGF14 expressed in Escherichia coli BL21 assessed as dissociation constant by SPR analysis; outline: as §1
T3 sequence (Q92915 whole entry): T2 sequence (whole entry)

[13] = biological target: T2, Fibroblast growth factor 14 (Homo sapiens); experiment: Binding affinity to human recombinant FGF14 expressed in Escherichia coli BL21 assessed as association rate constant by SPR analysis; details: filed as modulator; outline: as §1

Compound | K [1] | ΔTm [2] [°C] | K [3] | ΔTm [4] [°C] | Activity (HEK293 [5]) | Kd [6] [µM] | Efficacy (HEK293 [7]) [%] | inhibition (HEK293 [8]) | IC50 [9] [µM] | Activity (HEK293 [10]) [%] | K [11] | Kd [12] [µM] | K [13]
C=CCOC(=O)[C@@H](NC(=O)[C@H](CCC(=O)OC(C)(C)C)NC(=O)[C@H](CC(C)C)NC(=O)[C@@H]1CCCN1C(=O)C12CC3CC(CC(C3)C1)C2)C(C)C (Adamantane1carbonyl-PLE(OtBu)V-OAll) | 2.73 10^-3/s | -4.55 | 9.32 10^-3/s | 0.04 | Non-Toxic | > 200 | 95.5 | inactive | 11.5 | 5 | 6.16 10^6/M/s | 1.31 | 1.79 10^4/M/s
CCCOC(=O)[C@@H](NC(=O)[C@H](CCC(=O)OC(C)(C)C)NC(=O)[C@H](CC(C)C)NC(=O)[C@@H]1CCCN1C(=O)C12CC3CC(CC(C3)C1)C2)C(C)C (Adamantane1carbonyl-PLE(OtBu)V-OPr) | 4.92 10^-2/s | – | 2.04 10^-2/s | – | – | 90.1 | 83.3 | – | 22.5 | – | 3.4 10^2/M/s | 11.4 | 2.89 10^2/M/s
CC(C)C[C@H](NC(=O)[C@@H]1CCCN1C(=O)C12CC3CC(CC(C3)C1)C2)C(=O)N[C@@H](CCC(=O)OC(C)(C)C)C(=O)N[C@H](C(=O)OC1CCCCC1)C(C)C (Adamantane1carbonyl-PLE(OtBu)V-OcHex) | 1.7 10^-4/s | -2.21 | 1.39 10^-2/s | 0.43 | Non-Toxic | > 200 | 69.9 | inactive | 35.3 | 43.4 | 7.16 10^5/M/s | 7.02 | 7.35 10^3/M/s
CC(C)C[C@H](NC(=O)[C@@H]1CCCN1C(=O)C12CC3CC(CC(C3)C1)C2)C(=O)N[C@@H](CCC(=O)OC(C)(C)C)C(=O)N[C@H](C(=O)OC(C)(C)C)C(C)C (Adamantane1carbonyl-PLE(OtBu)V-OtBu) | 7.94 10^-3/s | -0.89 | 5.8 10^-3/s | -0.13 | Non-Toxic | > 200 | 92.1 | inactive | 33.9 | 33.6 | 8.29 10^5/M/s | 6.94 | 1.62 10^3/M/s
CC(C)C[C@H](NC(=O)[C@@H]1CCCN1C(=O)OCc1ccccc1)C(=O)N[C@@H](CCC(=O)OC(C)(C)C)C(=O)N[C@H](C(=O)N1CCCC1)C(C)C (Cbz-PLE(OtBu)V-Pyrrolidide) | – | 3.38 | 9.91 10^-4/s | -0.48 | Non-Toxic | – | 96.9 | inactive | 33.4 | 14 | – | 189 | 4.61 10^2/M/s
